From ChEMBL document CHEMBL1127367, “Antiproliferative properties of polyamine analogues: a structure-activity study” (J Med Chem, 1994) come the findings set out here.

Assay [1] has as its system L1210. The assay is described as follows: Compound was evaluated for its impact on spermidine levels after 48 hr at concentration 0.4 uM. Format: functional, Mus musculus. In a few lines:
(§1)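 L1210 suspension cultures were grown in RPMI-1640 with 10% NuSerum, 2% HEPES-MOPS and 1 mM aminoguanidine (37 °C, 5% CO2). Log-phase cells were treated for 48 h, then washed twice in cold RPMI-1640 and pelleted. Pellets were extracted with 0.6 N perchloric acid, and supernatants were held at −20 °C until HPLC. Polyamine levels are given as % of untreated controls.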

Assay [2] deals with L1210. In words: Compound was evaluated for its impact on spermidine levels after 48 hr at concentration 10 uM. The format is functional, Mus musculus. In a few lines:
as §1

The subject of assay [3] is L1210. In words: Compound was evaluated for its impact on spermidine levels after 48 hr at concentration 2 uM. The format is functional, Mus musculus. In a few lines: as §1
For assay [4], the system named is L1210. In words: Compound was evaluated for its impact on spermine levels after 48 hr at concentration 0.4 uM. The format is functional, Mus musculus. In short, it runs like this:
(§2)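 Murine L1210 leukemia cells in log-phase suspension (RPMI-1640, 10% NuSerum, 2% HEPES-MOPS, 1 mM aminoguanidine, 37 °C, 5% CO2) exposed to analogue for 48 h. Cells washed twice in cold RPMI-1640, extracted with 0.6 N perchloric acid, and polyamines quantified by HPLC. Spermine is reported as % of untreated control.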

Assay [5] has as its system L1210. The assay is described as follows: Compound was evaluated for its impact on spermine levels after 48 hr at concentration 10 uM. Format: functional, Mus musculus. In a few lines: as §2
Assay [6] concerns L1210. The assay is described as follows: Compound was evaluated for its impact on spermine levels after 48 hr at concentration 2 uM. Format: functional, Mus musculus. In a few lines: as §2
The test system of assay [7] is L1210. In words: Compound was evaluated for its impact on putrescine (Put) levels after 48 hr at concentration 0.4 uM. The format is functional, Mus musculus. In a few lines: as §1
Assay [8] deals with L1210. The assay is described as follows: Inhibition of radiolabeled spermidine uptake into L1210 cells in vitro. Format: functional, cell-based, Mus musculus.
Assay [9] deals with L1210. The assay is described as follows: Compound was evaluated for its impact on putrescine (Put) levels after 48 hr at concentration 10 uM. Format: functional, Mus musculus. In short, it runs like this: as §1
The test system of assay [10] is L1210. The assay is described as follows: Compound was evaluated for its impact on putrescine (Put) levels after 48 hr at concentration 2 uM. The format is functional, Mus musculus. In a few lines: as §1
The subject of assay [11] is L1210. In words: In vitro inhibition of L1210 growth after 48 hours. The format is functional, cell-based. To be noted: Mus musculus, L1210, 48 h. In short, it runs like this:
(§3)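 Log-phase L1210 cultures (0.5–1.0 × 10^5 cells/mL) treated with analogue diluted in sterile water and filter-sterilized. After 48 h, cells were reseeded and grown a further 48 h for the 96 h point. Cells counted by Coulter counter. % growth = (treated − inoculum)/(untreated − inoculum) × 100.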

Assay [12] relates to L1210. In words: In vitro inhibition of L1210 growth after 96 hours. Format: functional, cell-based. The settings on record: Mus musculus, L1210, 96 h. In a few lines: as §3
Assay [13] deals with T1, Ornithine decarboxylase (Mus musculus) (UniProt P00860).
T1 sequence (whole entry): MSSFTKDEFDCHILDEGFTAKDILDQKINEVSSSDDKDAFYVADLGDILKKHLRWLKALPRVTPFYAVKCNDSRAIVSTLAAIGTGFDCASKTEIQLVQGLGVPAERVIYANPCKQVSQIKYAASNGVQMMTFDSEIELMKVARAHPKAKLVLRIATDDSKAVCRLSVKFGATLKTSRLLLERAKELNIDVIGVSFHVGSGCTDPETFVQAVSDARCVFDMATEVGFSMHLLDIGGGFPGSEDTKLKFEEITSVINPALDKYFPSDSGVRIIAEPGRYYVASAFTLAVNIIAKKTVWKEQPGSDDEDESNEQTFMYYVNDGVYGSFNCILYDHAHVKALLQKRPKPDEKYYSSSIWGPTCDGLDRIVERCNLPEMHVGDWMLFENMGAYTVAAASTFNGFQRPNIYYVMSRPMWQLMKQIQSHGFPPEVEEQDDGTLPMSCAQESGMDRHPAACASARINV
The assay is described as follows: Inhibition of ornithine decarboxylase (ODC) activity. The arrangement: concentration or dose not given beside the values. Format: functional.

Assay [14] addresses T2, S-adenosylmethionine decarboxylase proenzyme 1 (Mus musculus) (UniProt P0DMN7).
T2 sequence (whole entry): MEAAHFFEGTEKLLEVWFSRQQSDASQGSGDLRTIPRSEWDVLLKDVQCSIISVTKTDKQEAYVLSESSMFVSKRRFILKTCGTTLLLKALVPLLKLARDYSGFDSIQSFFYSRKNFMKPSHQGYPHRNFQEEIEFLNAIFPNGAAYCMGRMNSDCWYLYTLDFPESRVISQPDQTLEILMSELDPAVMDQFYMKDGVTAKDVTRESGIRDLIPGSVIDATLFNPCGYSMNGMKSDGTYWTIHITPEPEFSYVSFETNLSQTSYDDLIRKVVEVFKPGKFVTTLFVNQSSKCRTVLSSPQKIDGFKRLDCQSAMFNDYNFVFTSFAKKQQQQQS
In words: Inhibition of S-Adenosyl-methionine decarboxylase (AdoMetDC) activity. The format is functional. The arrangement: concentration or dose not given beside the values.

Turning to `CCNCCCCNCCCCNCCCCNC(C)(C)C`, the Polyamine in the assay with L1210 [1] is 96%; with L1210 [2], 10%; in the assay on L1210 [3], 68%; with L1210 [4], 75%; with L1210 [5] it was 77%; in the assay with L1210 [6] it was 63%. Besides, the Polyamine with L1210 [7] came to 133%; in the assay on L1210 [9] it was 0%; in the assay with L1210 [10], 78%. For the same compound, the Ki with L1210 [8] turned out to be 3 µM. For the same compound, the IC50 stood at 0.4 µM with L1210 [11] and 0.03 µM in the assay with L1210 [12]. Besides, the figures for the Activity in [13] and in [14] were 79% and 81%, respectively.

A word on the Ki: it is a dissociation constant, usually derived from enzyme kinetics or from competition with a known ligand. For orientation: IC50 means the concentration needed to halve the response being measured.
